Converted amounts (≈) assume the structure as drawn. Where two headings read alike, the source gives them in different places. Marks after values point to notes of the source that are not given here.
Tests used:
[1] = In vitro antioxidation activity; settings: DPPH assay, mean of three replicates; for EC50 (antioxidation activity), crude and partitioned extracts: Table 1 experiment
Outline: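 Five concentrations of test compound or extract were prepared in DMSO. Each was mixed with 0.15 mM DPPH in methanol and held at 25 °C for 30 min, then A517 was read. Ascorbic acid served as reference standard. Antioxidation (%) = [(A control − A sample)/A control] × 100. EC50 came from linear and nonlinear regression of % activity against concentration. Triplicates were used.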

[2] = tested on: human tyrosinase; settings: ref An et al., 2010, cited from earlier work

Structure (SMILES) | EC50 (antioxidation activity), crude and partitioned extracts [1] | EC50 (antioxidation activity), crude and partitioned extracts ([1]; listed as ascorbic acid) [µg/mL] | EC50 value of pooled fractions after SG60CC ([1]; nonlinear regression, Table 4 experiment) | Type of inhibition of human tyrosinase ([2]; for L-DOPA) | Type of inhibition of human tyrosinase ([2]; for tyrosine)
O=C1O[C@H]([C@@H](O)CO)C(O)=C1O [Ascorbic acid, ascorbic acid] | 89.82^a μg/mL | 89.8 (≈ 510 µM) | 71.5^a μg/mL |  | 
O=C(O)/C=C/c1ccc(O)cc1 [p-coumaric acid] |  |  |  | competitive | mixed type

— PMC7090343 (Heliyon, 2020)
